Experimental findings from ChEMBL document CHEMBL1833812, “Synthesis, biological evaluation, and automated docking of constrained analogues of the opioid peptide H-Dmt-D-Ala-Phe-Gly-NH₂ using the 4- or 5-methyl substituted 4-amino-1,2,4,5-tetrahydro-2-benzazepin-3-one scaffold” (J Med Chem, 2011) are described below.

Assay [1] has as its target Delta-type opioid receptor (Rattus norvegicus, UniProt P33533). As to the kind of experiment: Displacement of [3H]Ile-deltorphin-2 from rat brain delta-type opioid receptor by liquid scintillation counting. In short, it runs like this:
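Wistar male rat (250–300 g) brain membranes, 0.2–0.4 mg protein/tube, 2 nM [3H]Ile5,6-deltorphin-2 plus 0.25 mg BSA/tube, competitor 10^-11–10^-5 M, 50 mM Tris-HCl pH 7.4, 45 min at 35 °C. GF/B filtration, ice-cold Tris washes, scintillation counting. Nonspecific binding with 10 μM naloxone; duplicates, one/two-site competition fit for Ki.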
A general note: In a radioligand displacement assay an active substance lowers the binding of a labelled ligand.

The target in assay [2] is T1, Mu-type opioid receptor (Rattus norvegicus, UniProt P33535). Kind of assay: Displacement of [3H]DAMGO from rat brain Mu-type opioid receptor by liquid scintillation counting. The method, boiled down:
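Wistar male rat (250–300 g) brain membrane homogenate, 0.2–0.4 mg protein/tube, with 0.5 nM [3H]DAMGO and competitor 10^-11–10^-5 M in 50 mM Tris-HCl pH 7.4, 1 h at 25 °C. Stopped by GF/C filtration, ice-cold Tris washes, scintillation counted. Nonspecific binding with 10 μM naloxone; duplicate runs, one/two-site competition fit for Ki.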

The target in assay [3] is T1, Mu-type opioid receptor. Kind of assay: Agonist activity at rat brain mu-opioid receptor assessed as [35S]GTPgammaS binding by liquid scintillation counting. The format is functional. The method, boiled down: (§1)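 Rat brain membranes (15 μg protein/tube) with 0.05 nM [35S]GTPγS and opioids 10^-10–10^-5 M, plus 30 μM GDP, 100 mM NaCl, 3 mM MgCl2, 1 mM EGTA in 50 mM Tris-HCl pH 7.4, 60 min at 30 °C. Started by protein, stopped with ice-cold buffer and GF/B filtration, scintillation counted. Nonspecific binding with 10 μM unlabeled GTPγS; stimulation as % of specific binding over basal (no opioid).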

The target of assay [4] is Mu-type opioid receptor (Rattus norvegicus) (UniProt P33535). As to the kind of experiment: Agonist activity at rat brain Mu-type opioid receptor assessed as [35S]GTPgammaS binding by liquid scintillation counting relative to control. The class given is functional. In short, it runs like this: as §1
Sequence of Mu-type opioid receptor (Rattus norvegicus) (P33535 whole entry): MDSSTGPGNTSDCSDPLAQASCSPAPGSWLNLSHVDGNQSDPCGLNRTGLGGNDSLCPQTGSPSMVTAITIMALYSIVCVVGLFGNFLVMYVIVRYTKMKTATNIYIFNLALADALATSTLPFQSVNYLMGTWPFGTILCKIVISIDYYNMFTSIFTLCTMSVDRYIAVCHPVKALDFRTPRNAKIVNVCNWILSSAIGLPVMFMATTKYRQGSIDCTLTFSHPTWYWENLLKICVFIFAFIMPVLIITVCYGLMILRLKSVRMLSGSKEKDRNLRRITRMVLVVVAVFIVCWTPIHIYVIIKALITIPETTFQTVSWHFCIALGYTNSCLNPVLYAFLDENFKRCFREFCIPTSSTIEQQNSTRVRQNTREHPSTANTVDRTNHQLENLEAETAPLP
A general note: GTPγS resists hydrolysis and so accumulates on activated G proteins.

The species named for another assay is Rattus norvegicus. Kind of assay: Selectivity ratio of Ki of rat brain delta-type opioid receptor to Ki of rat brain Mu-type opioid receptor.
The target in assay [5] is Mu-type opioid receptor (Cavia porcellus, UniProt P97266). As to the kind of experiment: Agonist activity at guinea pig ileum Mu-type opioid receptor. The class given is functional, tissue-based.
Sequence of Mu-type opioid receptor (Cavia porcellus, UniProt P97266) (P97266 whole entry): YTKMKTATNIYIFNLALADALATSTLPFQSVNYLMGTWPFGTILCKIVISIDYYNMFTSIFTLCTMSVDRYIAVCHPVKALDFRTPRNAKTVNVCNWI
Assay [6] deals with Mu-type opioid receptor (Homo sapiens, UniProt P35372). Kind of assay: Agonist activity at Mu-type opioid receptor. The format is functional.
Sequence of Mu-type opioid receptor (Homo sapiens, UniProt P35372) (P35372 whole entry): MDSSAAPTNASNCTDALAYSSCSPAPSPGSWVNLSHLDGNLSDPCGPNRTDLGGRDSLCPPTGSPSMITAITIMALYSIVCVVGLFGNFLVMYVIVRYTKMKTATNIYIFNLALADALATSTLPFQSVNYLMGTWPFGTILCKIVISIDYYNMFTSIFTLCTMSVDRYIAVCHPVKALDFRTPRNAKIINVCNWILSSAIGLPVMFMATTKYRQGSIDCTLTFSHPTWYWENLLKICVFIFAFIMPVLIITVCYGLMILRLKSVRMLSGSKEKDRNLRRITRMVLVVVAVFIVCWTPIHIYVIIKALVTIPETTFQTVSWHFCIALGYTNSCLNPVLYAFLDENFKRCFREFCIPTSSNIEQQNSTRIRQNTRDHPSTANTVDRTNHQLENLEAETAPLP
The target of assay [7] is Delta-type opioid receptor (Homo sapiens, UniProt P41143). As to the kind of experiment: Agonist activity at delta-type opioid receptor. The class given is functional.
Sequence of Delta-type opioid receptor (Homo sapiens, UniProt P41143) (P41143 whole entry): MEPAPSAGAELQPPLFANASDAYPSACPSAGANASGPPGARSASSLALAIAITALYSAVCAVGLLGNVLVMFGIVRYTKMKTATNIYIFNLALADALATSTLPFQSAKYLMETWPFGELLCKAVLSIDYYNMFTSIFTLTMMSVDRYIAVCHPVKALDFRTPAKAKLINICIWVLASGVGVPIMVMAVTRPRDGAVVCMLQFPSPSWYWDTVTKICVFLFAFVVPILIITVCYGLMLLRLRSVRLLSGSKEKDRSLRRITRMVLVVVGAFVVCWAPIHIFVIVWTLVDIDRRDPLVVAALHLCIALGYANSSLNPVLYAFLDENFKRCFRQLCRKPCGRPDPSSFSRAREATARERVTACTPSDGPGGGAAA

T1 sequence (P33535 whole entry): as the sequence (P33535 whole entry) above
Sequence of Delta-type opioid receptor (Rattus norvegicus, UniProt P33533) (P33533 whole entry): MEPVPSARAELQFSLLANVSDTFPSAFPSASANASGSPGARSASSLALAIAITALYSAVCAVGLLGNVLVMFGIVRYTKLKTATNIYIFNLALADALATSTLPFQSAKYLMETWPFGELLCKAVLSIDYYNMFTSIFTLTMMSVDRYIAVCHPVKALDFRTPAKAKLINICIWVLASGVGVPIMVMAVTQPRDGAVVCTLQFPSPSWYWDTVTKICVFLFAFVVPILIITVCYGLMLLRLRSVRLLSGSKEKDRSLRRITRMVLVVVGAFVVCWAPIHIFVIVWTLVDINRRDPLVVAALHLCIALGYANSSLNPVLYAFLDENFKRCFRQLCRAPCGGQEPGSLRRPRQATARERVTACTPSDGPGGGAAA

Regarding `Cc1cc(O)cc(C)c1C[C@H](N)C(=O)N[C@H](C)C(=O)N[C@@H]1C(=O)N(CC(N)=O)Cc2ccccc2[C@H]1C`, the Ki came to 720 nM in assay [1] and 14 nM at Mu-type opioid receptor [2]. Besides, the EC50 at Mu-type opioid receptor [3] was found to be 685 nM. Moreover, the Emax in assay [4] was 130%. For the same compound, in the assay listed under Rattus norvegicus, the Ratio Ki is 51.

As to `Cc1cc(O)cc(C)c1C[C@H](N)C(=O)N[C@H](C)C(=O)N[C@H]1C(=O)N(CC(N)=O)Cc2ccccc2[C@@H]1C`, the Ki was found to be 24 nM in assay [1] and 0.025 nM on Mu-type opioid receptor [2]. For the same compound, the EC50 on Mu-type opioid receptor [3] came out at 9.3 nM. For the same compound, in assay [4], the Emax was 149%. Further, the Ratio Ki in the assay filed under Rattus norvegicus worked out at 960.

Regarding `Cc1cc(O)cc(C)c1C[C@H](N)C(=O)N[C@H](C)C(=O)N[C@H]1C(=O)N(CC(N)=O)Cc2ccccc2[C@H]1C`, the Ki was found to be 490 nM in assay [1] and 0.4 nM at Mu-type opioid receptor [2]. In addition, the EC50 on Mu-type opioid receptor [3] was 184 nM. Also, the Emax in assay [4] was determined as 167%. For the same compound, the Ratio Ki in the assay listed under Rattus norvegicus was 1220.

Take `C[C@H](C(=O)NC1Cc2ccccc2CN(CC(N)=O)C1=O)N1Cc2cc(O)ccc2CC(N)C1=O` (some centres undefined): the IC50 at Mu-type opioid receptor [5] came out at 3.64 nM; at Mu-type opioid receptor [6] it was 20.8 nM.

Take `Cc1cc(O)cc(C)c1C[C@H](N)C(=O)N[C@H](C)C(=O)N[C@]1(C)Cc2ccccc2CN(CC(N)=O)C1=O`: the Ki worked out at 63 nM in assay [1] and 0.3 nM at Mu-type opioid receptor [2]. Further, the EC50 on Mu-type opioid receptor [3] was determined as 288 nM. In assay [4], the Emax was 154%. In addition, in the assay listed under Rattus norvegicus, the Ratio Ki turned out to be 210.

As to `Cc1cc(O)cc(C)c1C[C@H](N)C(=O)N[C@H](C)C(=O)N[C@H]1Cc2ccccc2CN(CC(N)=O)C1=O`, the Ki in assay [1] was found to be 2.4 nM; at Mu-type opioid receptor [2], 0.047 nM. The EC50 at Mu-type opioid receptor [3] amounted to 18 nM. In addition, in assay [4], the Emax is 161%. For the same compound, in the assay filed under Rattus norvegicus, the Ratio Ki was 51.

`C[C@@H](NC(=O)[C@@H](N)Cc1ccc(O)cc1)C(=O)NC1Cc2ccccc2CN(CC(=O)N[C@@H](Cc2ccc(O)cc2)C(=O)N2CCC[C@H]2C(=O)N[C@@H](CO)C(N)=O)C1=O` (some centres undefined): the IC50 amounted to 17.4 nM in assay [7] and 11 nM at Mu-type opioid receptor [6].

With `Cc1cc(O)cc(C)c1C[C@H](N)C(=O)N[C@H](C)C(=O)N[C@@H]1Cc2ccccc2CN(CC(N)=O)C1=O`, the Ki turned out to be 337 nM in assay [1] and 0.33 nM on Mu-type opioid receptor [2]. Moreover, the EC50 at Mu-type opioid receptor [3] came to 64.2 nM. Besides, the Emax in assay [4] was 178%. For the same compound, the Ratio Ki in the assay filed under Rattus norvegicus turned out to be 1020.

For the compound `Cc1cc(O)cc(C)c1C[C@H](N)C(=O)N[C@H](C)C(=O)N[C@@H]1C(=O)N(CC(N)=O)Cc2ccccc2[C@@H]1C`, the Ki was found to be 1.7 nM in assay [1] and 0.025 nM on Mu-type opioid receptor [2]. In addition, the EC50 on Mu-type opioid receptor [3] came out at 36 nM. Moreover, in assay [4], the Emax turned out to be 191%. Also, the Ratio Ki in the assay filed under Rattus norvegicus was 68.

As for `Cc1cc(O)cc(C)c1C[C@H](N)C(=O)N[C@H](C)C(=O)N[C@@]1(C)Cc2ccccc2CN(CC(N)=O)C1=O`, the Ki was found to be 859 nM in assay [1] and 4.6 nM at Mu-type opioid receptor [2]. Besides, the EC50 on Mu-type opioid receptor [3] turned out to be 941 nM. For the same compound, the Emax in assay [4] was found to be 159%. Also, the Ratio Ki in the assay filed under Rattus norvegicus was found to be 187.

One may read the Ki as the dissociation constant of the complex between target and ligand, obtained from inhibition or displacement. A lower Ki goes with higher affinity. As a reminder, the EC50 is the concentration needed to bring the measured effect to its halfway point. One may read the Emax as the size of the effect at its maximum, as opposed to the concentration needed. One may read the IC50 as the midpoint of a concentration-inhibition curve. High values mean weaker potency in that assay, low ones greater potency in that assay.
